Measurements as given in ChEMBL document CHEMBL3797182, “In vitro evaluation of imidazo[4,5-c]quinolin-2-ones as gametocytocidal antimalarial agents” (Bioorg Med Chem Lett, 2016).

Experiments:
Plasmodium falciparum [1] = experiment: Gametocytocidal activity against Plasmodium falciparum after 72 hrs by Alamar Blue assay; type: functional, organism-based
Plasmodium falciparum [2] = experiment: Selectivity ratio of IC50 for chloroquine-sensitive late gametocytic stage (III to V) of Plasmodium falciparum 3D7 to IC50 for chloroquine-sensitive asexual blood stage of Plasmodium falciparum 3D7; type: functional
Plasmodium falciparum [3] = experiment: Gametocytocidal activity against chloroquine-sensitive late gametocytic stage (III to V) of Plasmodium falciparum 3D7 after 72 hrs by Alamar Blue assay; type: functional, organism-based; settings: 3D7, 72 h
Outline: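 Late-stage (III–V) P. falciparum 3D7 gametocytes. AlamarBlue redox indicator reads cytosolic metabolic activity as a measure of gametocyte viability. 1536-well format, 11-point dose-response, duplicates. Torin 2 positive control, DMSO negative control.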

HepG2 = experiment: Cytotoxicity against human HepG2 cells assessed as cell viability after 24 hrs; type: cell-based; settings: HepG2, 24 h
Outline: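 HepG2 cell viability as general cytotoxicity. 1536-well, 11-point dose-response in duplicate, top concentration 46 μM. Torin 2 positive control, DMSO negative control.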

Plasmodium falciparum [4] = experiment: Antimalarial activity against chloroquine-sensitive asexual blood stage of Plasmodium falciparum 3D7 infected in RBC after 72 hrs by SYBR Green assay; type: functional, organism-based; settings: 3D7, 72 h
Outline: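 Asexual blood-stage P. falciparum 3D7 (chloroquine-sensitive) parasites. 1536-well format, 11-point dose-response, duplicate tests. Torin 2 served as positive control and DMSO as negative control.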

Row | Compound | IC50 (Plasmodium falciparum [1]) [µM] | Ratio IC50 (Plasmodium falciparum [2]) | IC50 (Plasmodium falciparum [3]) [µM] | IC50 (HepG2) [µM] | IC50 (Plasmodium falciparum [4]) [µM]
1 | Nc1ccc(-c2ccc3ncc4ccc(=O)n(-c5cccc(C(F)(F)F)c5)c4c3c2)cn1 | 0.008 |  |  |  | 
2 | Cn1c(=O)n(-c2cccc(C(F)(F)F)c2)c2c3cc(-c4ccc(C(N)=O)cc4)ccc3ncc21 |  | 10 | 0.497 | 4.69 | 0.038
